Measured values from ChEMBL document CHEMBL4196059, “Design, synthesis, and biological evaluation of stable β6.3-Helices: Discovery of non-hemolytic antibacterial peptides” (Eur J Med Chem, 2018).
pKd: −log10 of the molar value. Calls of active or inactive are those of the source. The rule behind the calls is not given here.

Experiments:
[1] = Hemolytic activity against human RBC at 50 uM after 1 hr by Drabkin's assay relative to control; assay type: ADME, cell-based, Erythrocyte; conditions: human red blood cells (erythrocytes), read-out: Activity
[2] = Hemolytic activity against human RBC at 25 uM after 1 hr by Drabkin's assay relative to control; assay type: ADME, cell-based, Erythrocyte; conditions: human red blood cells (erythrocytes), read-out: Activity
[3] = Hemolytic activity against human RBC at 12.5 uM after 1 hr by Drabkin's assay relative to control; assay type: ADME, cell-based, Erythrocyte; conditions: human red blood cells (erythrocytes), read-out: Activity
[4] = Hemolytic activity against human RBC at 6.25 uM after 1 hr by Drabkin's assay relative to control; assay type: ADME, cell-based, Erythrocyte; conditions: human red blood cells (erythrocytes), read-out: Activity
[5] = Hemolytic activity against human RBC at 3.125 uM after 1 hr by Drabkin's assay relative to control; assay type: ADME, cell-based, Erythrocyte; conditions: human red blood cells (erythrocytes), read-out: Activity
[6] = Hemolytic activity against human RBC at 1.56 uM after 1 hr by Drabkin's assay relative to control; assay type: ADME, cell-based, Erythrocyte; conditions: human red blood cells (erythrocytes), read-out: Activity
[7] = Hemolytic activity against human RBC at 0.78 uM after 1 hr by Drabkin's assay relative to control; assay type: ADME, cell-based, Erythrocyte; conditions: human red blood cells (erythrocytes), read-out: Activity
[8] = test system: Erythrocyte; assay: Hemolytic activity against human RBC after 1 hr by Drabkin's assay; assay type: ADME, cell-based
[9] = target: Lipid bilayer; assay: Binding affinity to POPC vesicles by surface plasmon resonance spectroscopy
Outline: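 SPR on a dextran chip carrying immobilized POPC liposomes, with running buffer of 10 mM HEPES and 100 mM KCl at pH 7.4. Peptides in PBS were flowed at 25 μL/min at 10–1000 μM, with reference-subtracted response units. KD and Rmax were fitted from maximum response versus concentration. Regeneration used 20 mM CHAPS followed by fresh liposomes.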

[10] = test system: Staphylococcus aureus; assay: Growth inhibition of methicillin-resistant Staphylococcus aureus ATCC 43300 at 32 ug/ml after 18 hrs; assay type: functional; conditions: ATCC 43300, 18 h, read-out: GI
Outline: (§1)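 Mid-log cultures in cation-adjusted Mueller Hinton broth were added at 5×10^5 CFU/mL to wells at a final compound concentration of 32 μg/mL. Plates stood at 37 °C for 18 h. Growth was read by OD600, and % inhibition was computed against media-only and untreated-bacteria controls.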

[11] = test system: Escherichia coli; assay: Growth inhibition of Escherichia coli ATCC 25922 at 32 ug/ml after 18 hrs; assay type: functional; conditions: ATCC 25922, 18 h, read-out: GI
Outline: (§2)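 Mid-log cultures were prepared as above and seeded at 5×10^5 CFU/mL with compound at a final 32 μg/mL, then held static at 37 °C for 18 h. Growth was read as OD600. Percent inhibition was calculated against media-only and bacteria-only controls on the same plate.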

[12] = test system: Klebsiella pneumoniae; assay: Growth inhibition of multidrug-resistant Klebsiella pneumoniae ATCC 700603 at 32 ug/ml after 18 hrs; assay type: functional; conditions: ATCC 700603, 18 h, read-out: GI; outline: as §1
[13] = test system: Pseudomonas aeruginosa; assay: Growth inhibition of Pseudomonas aeruginosa ATCC 27853 at 32 ug/ml after 18 hrs; assay type: functional; conditions: ATCC 27853, 18 h, read-out: GI; outline: as §2
[14] = test system: Acinetobacter baumannii; assay: Growth inhibition of Acinetobacter baumannii ATCC 19606 at 32 ug/ml after 18 hrs; assay type: functional; conditions: ATCC 19606 = CIP 70.34 = JCM 6841, 18 h, read-out: GI; outline: as §2
[15] = test system: Cryptococcus neoformans; assay: Growth inhibition of Cryptococcus neoformans H99 ATCC 208821 at 32 ug/ml after 24 hrs by resazurin dye-based microspectrophotometric assay; assay type: functional; conditions: var. grubii H99 ATCC 208821, 24 h, read-out: GI
Outline: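 Yeasts were grown 3 days on YPD agar at 30 °C, suspended from five colonies and diluted in YNB broth to a final 2.5×10^3 CFU/mL. Compound at a final 32 μg/mL; incubated 24 h at 35 °C without shaking. C. albicans was read at OD530. C. neoformans was read as OD600–570 after resazurin (0.001% final) and a further 2 h at 35 °C. Fluconazole was the standard.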

[16] = Induction of pore formation in DOPC vesicles at 20 uM after 3 hrs by carboxyfluorescein dye leakage assay; conditions: in the assay text read “after 3 mins” for “after 3 hrs”
Outline: (§3)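 POPC or DOPC liposomes were hydrated in 10 mM HEPES, 100 mM KCl, pH 7.4, containing 50 mM carboxyfluorescein. Size was checked by dynamic light scattering, and vesicles were used at 2.2×10^10 per mL. Peptide at 20 μM was equilibrated with vesicles for 3 min, and dye leakage was measured.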

[17] = test system: Candida albicans; assay: Growth inhibition of Candida albicans ATCC 90028 at 32 ug/ml after 24 hrs by OD530 light-scattering microspectrophotometric method; conditions: ATCC 90028, 24 h, read-out: GI
[18] = Hemolytic activity against human RBC at 0.39 uM after 1 hr by Drabkin's assay relative to control; assay type: ADME, cell-based, Erythrocyte; conditions: human red blood cells (erythrocytes), read-out: Activity
[19] = Hemolytic activity against human RBC at 100 uM after 1 hr by Drabkin's assay relative to control; assay type: ADME, cell-based, Erythrocyte; conditions: human red blood cells (erythrocytes), read-out: Activity
[20] = test system: Lipid bilayer; assay: Induction of pore formation in POPC vesicles at 20 uM after 3 hrs by carboxyfluorescein dye leakage assay; conditions: in the assay text read “after 3 mins” for “after 3 hrs”; outline: as §3

CC(=O)N1CCCN1C(=O)N1CCC[C@H]1C(=O)N1CCCN1C(=O)N1CCC[C@H]1C(=O)N1CCCN1C(=O)N1CCC[C@H]1C(=O)N1CCCN1C(=O)N1CCC[C@H]1C(=O)N1CCCN1C(=O)N1CCC[C@H]1C(=O)N1CCCN1C(=O)N1CCC[C@H]1C(=O)N1CCCN1C(=O)N1CCC[C@H]1C(=O)N1CCCN1C(=O)N1CCC[C@H]1C(=O)NCCO
hemolysis at 1 h, 50 µM [1]: -0.57% | hemolysis at 1 h, 25 µM [2]: 0% | hemolysis at 1 h, 12.5 µM [3]: -0.33% | hemolysis at 1 h, 6.25 µM [4]: 0.08% | hemolysis at 1 h, 3.125 µM [5]: -0.12% | hemolysis at 1 h, 1.56 µM [6]: -0.12% | hemolysis at 1 h, 0.78 µM [7]: -0.16% | Activity [8]: Dose-dependent effect | pKd [9]: 3.21 | Rmax [9]: 460 | inhibition of growth at 32 µg/mL [10]: 16.5% | inhibition of growth at 32 µg/mL [11]: 10.7% | inhibition of growth at 32 µg/mL [12]: 10.7% | inhibition of growth at 32 µg/mL [13]: -0.44% | inhibition of growth at 32 µg/mL [14]: 6.55% | inhibition of growth at 32 µg/mL [15]: -0.86% | Activity [16]: inactive | inhibition of growth at 32 µg/mL [17]: 2.45%

O=CN1CCCN1C(=O)N1CCC[C@H]1C(=O)N1CCCN1C(=O)N1CCC[C@H]1C(=O)N1CCCN1C(=O)N1CCC[C@H]1C(=O)N1CCCN1C(=O)N1CCC[C@H]1C(=O)N1CCCN1C(=O)N1CCC[C@H]1C(=O)N1CCCN1C(=O)N1CCC[C@H]1C(=O)N1CCCN1C(=O)N1CCC[C@H]1C(=O)N1CCCN1C(=O)N1CCC[C@H]1C(=O)NCCO
hemolysis at 1 h, 50 µM [1]: -0.17% | hemolysis at 1 h, 25 µM [2]: -0.23% | hemolysis at 1 h, 12.5 µM [3]: -0.23% | hemolysis at 1 h, 6.25 µM [4]: -0.17% | hemolysis at 1 h, 3.125 µM [5]: 0.02% | hemolysis at 1 h, 1.56 µM [6]: -0.17% | hemolysis at 1 h, 0.78 µM [7]: 0.08% | hemolysis at 1 h, 0.39 µM [18]: -0.11% | Activity [8]: Dose-dependent effect | inhibition of growth at 32 µg/mL [10]: 16.5% | inhibition of growth at 32 µg/mL [11]: 3.23% | inhibition of growth at 32 µg/mL [12]: 3.23% | inhibition of growth at 32 µg/mL [13]: -4.91% | inhibition of growth at 32 µg/mL [14]: 12.3% | inhibition of growth at 32 µg/mL [15]: -8.24% | Activity [16]: inactive | inhibition of growth at 32 µg/mL [17]: 5.4%

O=CN1CCCN1C(=O)N1CCC[C@H]1C(=O)N1CCCN1C(=O)N1CCC[C@H]1C(=O)N1CCCN1C(=O)N1CCC[C@H]1C(=O)N1CCCN1C(=O)N1CCC[C@H]1C(=O)N1CCCN1C(=O)N1CCC[C@H]1C(=O)N1CCCN1C(=O)N1CCC[C@H]1C(=O)NCCO
hemolysis at 1 h, 50 µM [1]: -0.49% | hemolysis at 1 h, 25 µM [2]: 0.271% | hemolysis at 1 h, 12.5 µM [3]: -0.452% | hemolysis at 1 h, 6.25 µM [4]: -0.181% | hemolysis at 1 h, 3.125 µM [5]: -0.55% | hemolysis at 1 h, 1.56 µM [6]: -0.12% | hemolysis at 1 h, 0.78 µM [7]: -0.16% | hemolysis at 1 h, 0.39 µM [18]: -0.12% | hemolysis at 1 h, 100 µM [19]: -0.55% | Activity [8]: Dose-dependent effect | inhibition of growth at 32 µg/mL [10]: 1.36% | inhibition of growth at 32 µg/mL [11]: 0.72% | inhibition of growth at 32 µg/mL [12]: 0.72% | inhibition of growth at 32 µg/mL [13]: -12.5% | inhibition of growth at 32 µg/mL [14]: 3.07% | inhibition of growth at 32 µg/mL [15]: -11.1% | Activity [20]: inactive | inhibition of growth at 32 µg/mL [17]: 5.12%
